Laboratory results: ChEMBL document CHEMBL1141286, “Benzochromenones from the marine crinoid Comantheria rotula inhibit hypoxia-inducible factor-1 (HIF-1) in cell-based reporter assays and differentially suppress the growth of certain tumor cell lines” (J Nat Prod, 2007)

system: KM12; assay: Growth inhibition of human KM12 cells; assay type: functional; details: read-out: Log LC50 (the source's name) (converted)

| Structure (SMILES) | CC50 [µM] |
| --- | --- |
| CCCc1cc(=O)c2c(OC)c3c(OC)cc(OC)cc3cc2o1 | > 100 |

same assay, conditions: read-out: Log TGI (converted)

| Structure (SMILES) | TGI [µM] |
| --- | --- |
| CCCc1cc(=O)c2c(OC)c3c(OC)cc(OC)cc3cc2o1 | > 100 |

system: MDA-MB-231; assay: Growth inhibition of human MDA-MB-231 cells; assay type: functional; details: not given

| Structure (SMILES) | GI50 [µM] | LC50 [µM] |
| --- | --- | --- |
| CCCc1cc(=O)c2c(OC)c3c(OC)cc(OC)cc3cc2o1 | 25.7 | > 100 |

same assay, conditions: read-out: Log TGI (converted)

| Structure (SMILES) | TGI [µM] |
| --- | --- |
| CCCc1cc(=O)c2c(OC)c3c(OC)cc(OC)cc3cc2o1 | > 100 |

system: HT-29; assay: Growth inhibition of human HT29 cells; assay type: functional; details: not given

| Structure (SMILES) | GI50 [µM] |
| --- | --- |
| CCCc1cc(=O)c2c(OC)c3c(OC)cc(OC)cc3cc2o1 | 26.3 |

same assay, conditions: read-out: Log LC50 (the source's name) (converted)

| Structure (SMILES) | CC50 [µM] |
| --- | --- |
| CCCc1cc(=O)c2c(OC)c3c(OC)cc(OC)cc3cc2o1 | > 100 |

same assay, conditions: read-out: Log TGI (converted)

| Structure (SMILES) | TGI [µM] |
| --- | --- |
| CCCc1cc(=O)c2c(OC)c3c(OC)cc(OC)cc3cc2o1 | > 100 |

system: NCI-H23; assay: Growth inhibition of human NCI-H23 cells; assay type: functional; details: not given

| Structure (SMILES) | GI50 [µM] |
| --- | --- |
| CCCc1cc(=O)c2c(OC)c3c(OC)cc(OC)cc3cc2o1 | > 100 |

same assay, conditions: read-out: Log LC50 (the source's name) (converted)

| Structure (SMILES) | CC50 [µM] |
| --- | --- |
| CCCc1cc(=O)c2c(OC)c3c(OC)cc(OC)cc3cc2o1 | > 100 |

same assay, conditions: read-out: Log TGI (converted)

| Structure (SMILES) | TGI [µM] |
| --- | --- |
| CCCc1cc(=O)c2c(OC)c3c(OC)cc(OC)cc3cc2o1 | > 100 |

system: OVCAR-4; assay: Growth inhibition of human OVACAR4 cells; assay type: functional; details: not given

| Structure (SMILES) | GI50 [µM] | LC50 [µM] |
| --- | --- | --- |
| CCCc1cc(=O)c2c(OC)c3c(OC)cc(OC)cc3cc2o1 | 81.3 | > 100 |

same assay, conditions: read-out: Log TGI (converted)

| Structure (SMILES) | TGI [µM] |
| --- | --- |
| CCCc1cc(=O)c2c(OC)c3c(OC)cc(OC)cc3cc2o1 | > 100 |

system: HCC 2998; assay: Growth inhibition of human HCC2998 cells; assay type: functional; details: not given

| Structure (SMILES) | GI50 [µM] |
| --- | --- |
| CCCc1cc(=O)c2c(OC)c3c(OC)cc(OC)cc3cc2o1 | > 100 |

same assay, conditions: read-out: Log LC50 (the source's name) (converted)

| Structure (SMILES) | CC50 [µM] |
| --- | --- |
| CCCc1cc(=O)c2c(OC)c3c(OC)cc(OC)cc3cc2o1 | > 100 |

same assay, conditions: read-out: Log TGI (converted)

| Structure (SMILES) | TGI [µM] |
| --- | --- |
| CCCc1cc(=O)c2c(OC)c3c(OC)cc(OC)cc3cc2o1 | > 100 |

system: K562; assay: Growth inhibition of human K562 cells; assay type: functional; details: not given

| Structure (SMILES) | GI50 [µM] |
| --- | --- |
| CCCc1cc(=O)c2c(OC)c3c(OC)cc(OC)cc3cc2o1 | 39.8 |

same assay, conditions: read-out: Log LC50 (the source's name) (converted)

| Structure (SMILES) | CC50 [µM] |
| --- | --- |
| CCCc1cc(=O)c2c(OC)c3c(OC)cc(OC)cc3cc2o1 | > 100 |

same assay, conditions: read-out: Log TGI (converted)

| Structure (SMILES) | TGI [µM] |
| --- | --- |
| CCCc1cc(=O)c2c(OC)c3c(OC)cc(OC)cc3cc2o1 | > 100 |

system: U-251; assay: Growth inhibition of human U251 cells; assay type: functional; details: not given

| Structure (SMILES) | GI50 [µM] | LC50 [µM] |
| --- | --- | --- |
| CCCc1cc(=O)c2c(OC)c3c(OC)cc(OC)cc3cc2o1 | > 100 | > 100 |

same assay, conditions: read-out: Log TGI (converted)

| Structure (SMILES) | TGI [µM] |
| --- | --- |
| CCCc1cc(=O)c2c(OC)c3c(OC)cc(OC)cc3cc2o1 | > 100 |

system: HOP-62; assay: Growth inhibition of human HOP62 cells; assay type: functional; details: not given

| Structure (SMILES) | GI50 [µM] |
| --- | --- |
| CCCc1cc(=O)c2c(OC)c3c(OC)cc(OC)cc3cc2o1 | 57.5 |

same assay, conditions: read-out: Log LC50 (the source's name) (converted)

| Structure (SMILES) | CC50 [µM] |
| --- | --- |
| CCCc1cc(=O)c2c(OC)c3c(OC)cc(OC)cc3cc2o1 | > 100 |

same assay, conditions: read-out: Log TGI (converted)

| Structure (SMILES) | TGI [µM] |
| --- | --- |
| CCCc1cc(=O)c2c(OC)c3c(OC)cc(OC)cc3cc2o1 | > 100 |

system: Malme-3M; assay: Growth inhibition of human MALME-3M cells; assay type: functional; details: not given

| Structure (SMILES) | GI50 [µM] |
| --- | --- |
| CCCc1cc(=O)c2c(OC)c3c(OC)cc(OC)cc3cc2o1 | 83.2 |

same assay, conditions: read-out: Log LC50 (the source's name) (converted)

| Structure (SMILES) | CC50 [µM] |
| --- | --- |
| CCCc1cc(=O)c2c(OC)c3c(OC)cc(OC)cc3cc2o1 | > 100 |

same assay, conditions: read-out: Log TGI (converted)

| Structure (SMILES) | TGI [µM] |
| --- | --- |
| CCCc1cc(=O)c2c(OC)c3c(OC)cc(OC)cc3cc2o1 | > 100 |

system: DU-145; assay: Growth inhibition of human DU145 cells; assay type: functional; details: not given

| Structure (SMILES) | GI50 [µM] |
| --- | --- |
| CCCc1cc(=O)c2c(OC)c3c(OC)cc(OC)cc3cc2o1 | 81.3 |

same assay, conditions: read-out: Log LC50 (the source's name) (converted)

| Structure (SMILES) | CC50 [µM] |
| --- | --- |
| CCCc1cc(=O)c2c(OC)c3c(OC)cc(OC)cc3cc2o1 | > 100 |

same assay, conditions: read-out: Log TGI (converted)

| Structure (SMILES) | TGI [µM] |
| --- | --- |
| CCCc1cc(=O)c2c(OC)c3c(OC)cc(OC)cc3cc2o1 | > 100 |

system: not listed separately; assay: Inhibition of HIF1 activation in PC3 cells by TK-luciferase assay; assay type: cell-based; details: Homo sapiens, PC-3
How it was run: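 HIF-1 reporter (pHRE-TK-Luc) assays in transfected PC-3 or T47D cells; HIF-1 induced by hypoxia or by the hypoxia mimetic 1,10-phenanthroline (10 μM); compounds at half-log concentrations; luciferase activity measured; IC50 from experiments in triplicate.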

| Structure (SMILES) | IC50 [µM] |
| --- | --- |
| CCCc1cc(=O)c2c(OC)c3c(OC)cc(OC)cc3cc2o1 | > 10 |

system: SK-MEL-28; assay: Growth inhibition of human SK-MEL28 cells; assay type: functional; details: not given

| Structure (SMILES) | GI50 [µM] |
| --- | --- |
| CCCc1cc(=O)c2c(OC)c3c(OC)cc(OC)cc3cc2o1 | > 100 |

same assay, conditions: read-out: Log LC50 (the source's name) (converted)

| Structure (SMILES) | CC50 [µM] |
| --- | --- |
| CCCc1cc(=O)c2c(OC)c3c(OC)cc(OC)cc3cc2o1 | > 100 |

same assay, conditions: read-out: Log TGI (converted)

| Structure (SMILES) | TGI [µM] |
| --- | --- |
| CCCc1cc(=O)c2c(OC)c3c(OC)cc(OC)cc3cc2o1 | > 100 |
